Results gathered from unrelated publications.
Each line is one published result; the experiments were not run side by side.
EGFR del747-752/P753S: Epidermal growth factor receptor (EGFR, Homo sapiens, UniProt P00533, del747-752/P753S)
EGFR L858R: Epidermal growth factor receptor (EGFR, Homo sapiens, UniProt P00533, L858R)
EGFR T790M: Epidermal growth factor receptor (EGFR, Homo sapiens, UniProt P00533, T790M)
EGFR G719S: Epidermal growth factor receptor (EGFR, Homo sapiens, UniProt P00533, G719S)
EGFR: Epidermal growth factor receptor (EGFR, Homo sapiens, UniProt P00533)
EGFR L861Q: Epidermal growth factor receptor (EGFR, Homo sapiens, UniProt P00533, L861Q)
EGFR G719C: Epidermal growth factor receptor (EGFR, Homo sapiens, UniProt P00533, G719C)
EGFR L858R/T790M: Epidermal growth factor receptor (EGFR, Homo sapiens, UniProt P00533, L858R/T790M)
EGFR del747-750/T751S: Epidermal growth factor receptor (EGFR, Homo sapiens, UniProt P00533, del747-750/T751S)
EGFR del746-750: Epidermal growth factor receptor (EGFR, Homo sapiens, UniProt P00533, del746-750)

O=C(Nc1c[nH]nc1C(=O)NC1CCNCC1)c1cc(F)cc(F)c1
remaining binding (EGFR del747-752/P753S; binding; competition with immobilised ligand; 1 µM): 100%

CN(c1nccc(-c2cnn3ncccc23)n1)C1CC1
remaining binding (EGFR L858R; binding; 1 µM): 100%

COc1ncc2cc3ccccc3nc2c1C#N
remaining binding (EGFR T790M; cell-free assay; competition with immobilised ligand; 5 µM): 100%

CS(=O)(=O)NCC[C@H](NC(=O)c1cncc2c1cnn2-c1ccc(F)cc1)c1ccnc(S(C)(=O)=O)c1
remaining binding (EGFR G719S; cell-free assay; competition with immobilised ligand; 1 µM): 75%

Cc1c(-c2ccccc2)oc2c(C(=O)OCCN3CCCCC3)cccc2c1=O
remaining binding (EGFR; cell-free assay; competition with immobilised ligand; 0.1 µM): 100%

C[C@@H]1CCN(c2nccc(-c3cnn4ncccc34)n2)C1
remaining binding (EGFR L861Q; binding; 1 µM): 92%

c1ccc(N2CCN(Cc3nc4ccccc4[nH]3)CC2)nc1
remaining binding (EGFR T790M; cell-free assay; competition with immobilised ligand; 1 µM): 99%

CNC(=O)[C@@H]1CC[C@@H](n2c(-c3ccc4cnccc4c3)nc3ccc(C(=O)NCc4cccc(C(N)=O)c4)cc32)C1
remaining binding (EGFR del747-752/P753S; binding; competition with immobilised ligand; 1 µM): 100%

CN1CCN(c2ccc(Nc3nccc(-c4ccccc4)n3)cc2C(F)(F)F)CC1
remaining binding (EGFR G719S; binding; 10 µM): 98%

COc1cnc(Nc2cccc(S(N)(=O)=O)c2)nc1N1CCN(c2ccccc2)C(=O)C1
remaining binding (EGFR G719C; binding; competition with immobilised ligand; 1 µM): 100%

O=C(c1ccc(Nc2ncc(Cl)c(-c3ccc(Cl)s3)n2)cc1)N1CCC(N2CCCC2)CC1
remaining binding (EGFR del747-752/P753S; binding; competition with immobilised ligand; 1 µM): 82%

NS(=O)(=O)c1cc(NC(=O)C2(c3ccccc3Cl)CC2)ccc1Oc1cccc(Cl)c1
remaining binding (EGFR del747-752/P753S; cell-free assay; competition with immobilised ligand; 1 µM): 57%

O=C(NCC1CCOCC1)c1n[nH]cc1NC(=O)c1c(F)cccc1F
remaining binding (EGFR G719C; binding; competition with immobilised ligand; 1 µM): 100%

N[C@H]1CCN(c2nccc(-c3cnn4ncccc34)n2)C1
remaining binding (EGFR L858R; binding; 1 µM): 100%

CCN(CC)Cc1cc(Nc2ccnc3cc(Cl)ccc23)ccc1O
remaining binding (EGFR; cell-free assay; competition with immobilised ligand; 10 µM): 91%

Cc1cnn2ncc(-c3ccnc(N(C)C)n3)c2c1
remaining binding (EGFR L858R; binding; 1 µM): 100%

O=C(NCCCN1CCOCC1)c1ccc(Nc2ncc(Cl)c(-c3ccc(Cl)s3)n2)cc1
remaining binding (EGFR L861Q; binding; competition with immobilised ligand; 1 µM): 100%

COc1ccnn2ncc(-c3ccnc(N(C)C)n3)c12
remaining binding (EGFR L861Q; binding; 1 µM): 97%

CN(C)C(=O)Cn1cc(-c2nc([C@@](C)(c3ccc(-c4cnc(N)nc4)cc3)C3CC3)no2)cn1
remaining binding (EGFR; cell-free assay; competition with immobilised ligand; 1 µM): 93%

CCN1CCN(Cc2ccc(C(=O)Nc3ccc(C)c(Oc4ccc5c(c4)CC(=O)N5)c3)cc2C(F)(F)F)CC1
remaining binding (EGFR; binding; competition with immobilised ligand; 1 µM): 100%

Nc1ncc2c(n1)-c1c([nH]c3ccc(C#CC4CC4)cc13)CCCC2
remaining binding (EGFR L861Q; binding; competition with immobilised ligand; 1 µM): 92%

CCOC(=O)c1cc2cc(-c3cc(C(=O)NCc4ccc(C(=O)O)cc4)nn3C)ccc2[nH]1
remaining binding (EGFR T790M; cell-free assay; competition with immobilised ligand; 0.1 µM): 89%

Cc1cnc(Nc2ccc(C(=O)N3CCC(N4CCCC4)CC3)cc2)nc1-c1cc2ccccc2s1
remaining binding (EGFR T790M; binding; competition with immobilised ligand; 1 µM): 56%

CN(C)c1nccc(-c2cnn3ncccc23)n1
remaining binding (EGFR L858R/T790M; binding; 1 µM): 100%

O=C(c1ccc(Nc2ncc(Cl)c(-c3cc4ccccc4s3)n2)cc1)N1CCC(N2CCCC2)CC1
remaining binding (EGFR del747-750/T751S; binding; competition with immobilised ligand; 1 µM): 89%

CN1CCN(c2ccc(Nc3nccc(-c4cccc([N+](=O)[O-])c4)n3)cc2C(F)(F)F)CC1
remaining binding (EGFR del746-750; binding; 10 µM): 34%

CN(C)c1nccc(-c2cnc3ncccn23)n1
remaining binding (EGFR T790M; binding; 1 µM): 58%

COc1cnc(Nc2cccc(S(N)(=O)=O)c2)nc1N1CCN(c2ccccc2)CC1
remaining binding (EGFR del747-752/P753S; binding; competition with immobilised ligand; 1 µM): 85%

O=C(c1ccc(Nc2nccc(-c3cc4ccccc4s3)n2)cc1)N1CCC(N2CCCC2)CC1
remaining binding (EGFR del747-750/T751S; binding; competition with immobilised ligand; 1 µM): 82%

O=C(NCCCC1CCCCC1)c1ccc(CNC(=O)c2cnn(-c3ccccc3)c2C(F)(F)F)cc1
remaining binding (EGFR L858R/T790M; cell-free assay; competition with immobilised ligand; 0.1 µM): 95%

c1cncc(-c2cccc(Nc3nccc(NC4CCCCC4)n3)c2)c1
remaining binding (EGFR L858R; binding; competition with immobilised ligand; 10 µM): 58%

CCCOc1ccc([C@@H]2[C@@H](C(=O)O)[C@H](c3ccc4c(c3)OCO4)CN2CC(=O)Nc2c(CC)cccc2CC)cc1
remaining binding (EGFR L861Q; cell-free assay; competition with immobilised ligand; 1 µM): 100%

CN(C)c1ncc(F)c(-c2cnn3ncccc23)n1
remaining binding (EGFR L861Q; binding; 1 µM): 100%

C[C@@H](c1cccc(C#N)c1)n1cc(Cl)cc(C(N)=O)c1=N
remaining binding (EGFR del746-750; cell-free assay; competition with immobilised ligand; 1 µM): 93%

O=C(NCCCN1CCOCC1)c1ccc(Nc2nccc(-c3cc4ccccc4s3)n2)cc1
remaining binding (EGFR; binding; competition with immobilised ligand; 1 µM): 87%
